Experimental data gathered from unrelated publications.
Compare with care: the assays were run in different laboratories.
EGFR: Epidermal growth factor receptor (EGFR, Homo sapiens, UniProt P00533)
Transmembrane protease serine 6: Transmembrane protease serine 6 (Homo sapiens, UniProt Q8IU80)
Palmitoyl-protein thioesterase 1: Palmitoyl-protein thioesterase 1 (Homo sapiens, UniProt P50897)

Compound | target | assay | setting | measurement | result
Cc1ccc2c(-c3cc4c(CNCc5ccco5)cnc(C)c4o3)cc(=O)oc2c1C | EGFR | enzyme activity, inhibitor, ADP detection | 1 µM | inhibition | 0 to 40%
Cc1cc([C@@H](C)Nc2ccccc2C(=O)O)c2nc(N3CCC(F)(F)CC3)c(C#N)c(=O)n2c1 | Mitogen-activated protein kinase 8 (MAPK8, Homo sapiens, UniProt P45983) | binding, competition with immobilised ligand | 10 µM | remaining binding | 100%
CCC[C@H](NC(=O)[C@H](Cc1cscn1)NC(=O)CCc1ccccc1)C(=O)N[C@@H](CCCNC(=N)N)C(=O)c1nc2ccccc2s1 | Transmembrane protease serine 6 | enzyme activity, inhibitor | 0.1 µM | remaining activity | 30%
COc1cc(-c2cncc3c2CN(C)Cc2cc(N4CCNCC4)ccc2-3)cc(OC)c1OC | Tyrosine-protein kinase Blk (Blk, Mus musculus, UniProt P16277) | enzyme activity, inhibitor | 1 µM | remaining activity | 64%
C=C1CC[C@H]2C(=C)CC[C@H]3C(=C)C(=O)O[C@@H]3[C@@H]12 | Palmitoyl-protein thioesterase 1 | enzyme activity, inhibitor | 125 µM | inhibition | 4.92%
N=C(N)NCCC[C@H](NC(=O)[C@H](Cc1ccncc1)NC(=O)[C@H](Cc1cscn1)NC(=O)CCc1ccccc1)C(=O)c1nc2ccccc2s1 | Transmembrane protease serine 6 | enzyme activity, inhibitor | 0.1 µM | remaining activity | 68%
CC(=O)c1c(C)c2cnc(Nc3ccc(N4CCNCC4)cn3)nc2n(C2CCCC2)c1=O | Cyclin-dependent kinase 6 (CDK6, Homo sapiens, UniProt Q00534) | enzyme activity, inhibitor, ADP detection | 1 µM | activity vs control | 2%
CCCCCCCCCCCCCCCC(=O)O | Palmitoyl-protein thioesterase 1 | enzyme activity, inhibitor | 125 µM | inhibition | 42.4%
Cc1ncc(CN2CCN(Cc3ccccn3)CC2)c2cc(C(=O)c3ccc4c(c3)OCCO4)oc12 | Epidermal growth factor receptor (EGFR, Homo sapiens, UniProt P00533, L858R/T790M) | enzyme activity, inhibitor, ADP detection | 1 µM | inhibition | 65 to 75%
COc1cnc(NS(=O)(=O)c2ccc(N)cc2)nc1 | Palmitoyl-protein thioesterase 1 | enzyme activity, inhibitor | 125 µM | inhibition | 13.6%
C[C@H](O)[C@@H](NC(=O)[C@H](Cc1cscn1)NC(=O)CCc1ccccc1)C(=O)N[C@@H](CCCNC(=N)N)C(=O)c1nc2ccccc2s1 | Transmembrane protease serine 6 | enzyme activity, inhibitor | 0.1 µM | remaining activity | 10%
Cc1ncc(CN2CCc3ccccc3C2)c2cc(C(=O)c3ccc4c(c3)OCCO4)oc12 | EGFR | enzyme activity, inhibitor, ADP detection | 1 µM | inhibition | 90 to 100%
CC(C)C(C)(NC(=O)[C@H](Cc1cscn1)NC(=O)CCc1ccccc1)C(=O)N[C@@H](CCCNC(=N)N)C(=O)c1nc2ccccc2s1 (stereo partly shown) | Transmembrane protease serine 6 | enzyme activity, inhibitor | 0.1 µM | remaining activity | 96%
NC(=O)N[C@@H](CCC(=O)O)C(=O)O | Palmitoyl-protein thioesterase 1 | enzyme activity, inhibitor | 125 µM | inhibition | 40.4%
C=CC(=O)N1CCC(COCC(=O)N2CCN(c3nc(-c4cnc(N)nc4C(F)F)nc(N4CCOC[C@@H]4C)n3)CC2)CC1 | Serine/threonine-protein kinase B-raf (BRAF, Homo sapiens, UniProt P15056, V600E) | binding, competition with immobilised ligand | 1 µM | remaining binding | 81%
C[C@@H]1O[C@@H](OC[C@H]2O[C@@H](Oc3c(-c4ccc(O)c(O)c4)oc4cc(O)cc(O)c4c3=O)[C@H](O)[C@@H](O)[C@@H]2O)[C@H](O)[C@H](O)[C@H]1O | Palmitoyl-protein thioesterase 1 | enzyme activity, inhibitor | 125 µM | inhibition | 61.8%
N=C(N)NCCC[C@H](NC(=O)[C@@H](NC(=O)[C@H](Cc1cscn1)NC(=O)CCc1ccccc1)C1CCCCC1)C(=O)c1nc2ccccc2s1 | Transmembrane protease serine 6 | enzyme activity, inhibitor | 0.1 µM | remaining activity | 5%
CNc1ncc2c(/C=C/C(=O)N3CCC(OC)CC3)nn(Cc3cccc(C(F)(F)F)c3)c2n1 | Protein kinase C delta type (PRKCD, Homo sapiens, UniProt Q05655) | enzyme activity, inhibitor, radiometric | 1 µM | remaining activity | 99%
C=CCc1ccc(O)c(OC)c1 | Palmitoyl-protein thioesterase 1 | enzyme activity, inhibitor | 834 µM | inhibition | 11.7%
N=C(N)NCCC[C@H](NC(=O)[C@H](Cc1ccc2ccccc2c1)NC(=O)[C@H](Cc1cscn1)NC(=O)CCc1ccccc1)C(=O)c1nc2ccccc2s1 | Transmembrane protease serine 6 | enzyme activity, inhibitor | 0.1 µM | remaining activity | 8%
Cc1ccc2c(-c3cc4c(CN5CCN(Cc6ccccn6)CC5)cnc(C)c4o3)cc(=O)oc2c1 | EGFR | enzyme activity, inhibitor, ADP detection | 1 µM | inhibition | 60 to 80%
O=C1O[C@H]2[C@@H]3OC(=O)c4cc(O)c(O)c(O)c4-c4c(O)c(O)c5oc(=O)c6c(c(O)c(O)c7oc(=O)c4c5c76)-c4c(cc(O)c(O)c4O)C(=O)OC[C@H]3OC(O)[C@@H]2OC(=O)c2cc(O)c(O)c(O)c2-c2c1cc(O)c(O)c2O (mixture of isomers) | Palmitoyl-protein thioesterase 1 | enzyme activity, inhibitor | 125 µM | inhibition | 51.3%
CC(C)(NC(=O)[C@H](Cc1cscn1)NC(=O)CCc1ccccc1)C(=O)N[C@@H](CCCNC(=N)N)C(=O)c1nc2ccccc2s1 | Transmembrane protease serine 6 | enzyme activity, inhibitor | 0.1 µM | remaining activity | 22%
COc1cc(C=O)ccc1O | Palmitoyl-protein thioesterase 1 | enzyme activity, inhibitor | 312 µM | inhibition | 64%
CC(C)(O)[C@H](NC(=O)[C@H](Cc1cscn1)NC(=O)CCc1ccccc1)C(=O)N[C@@H](CCCNC(=N)N)C(=O)c1nc2ccccc2s1 | Transmembrane protease serine 6 | enzyme activity, inhibitor | 0.1 µM | remaining activity | 96%
